# Assay outcomes: PubChem, several laboratories
# Diaphorase act: diaphorase activation or chemical reduction counter-screen | Diaphorase/resazurin coupled assay, resorufin fluorescence, 16 min; stronger effect = higher value; 1 = vehicle wells, 0 = NADH-free wells | activation factor at 20 µM | 190,000 tested, 0.005% active;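 active = diaphorase activity raised at least twofold by the compound at 20 µM; inactive = activation factor below 2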
#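 Material: purified diaphorase enzyme from Clostridium kluyveri; Also added: 0.114 mM NADH and 0.1 mM resazurin, final amounts; Doses: single compound dose of 20 µM, 1% DMSO final; Times: 16 min enzyme reaction, ambient temperature; Detection: resorufin fluorescence, excitation 544 nm, emission 590 nm; Measure: increased resorufin signal from activators or reducing compounds.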
# Diaph inh CS: inhibits diaphorase or chemically oxidizes, flagging diaphorase assay artifacts | diaphorase resazurin-to-resorufin fluorescence, NADH, 16 min; bacterial (C. kluyveri) enzyme, not human | inhibition, % at 20 µM | 190,000 tested, 0.69% active | AID 1217;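 active = primary screen inhibition at 20 µM above a set limit, cut at about 50% in these data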;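 also: plate controls were DMSO with full reaction for no effect and wells lacking NADH for full effect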
#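 Assay system: diaphorase enzyme from Clostridium kluyveri; Input: enzyme working solution with 0.14 U/mL diaphorase; Timing: 16 min at room temperature; Technique: resorufin fluorescence, excitation 544 nm, emission 590 nm; Benchmarks: positive control minus NADH, DMSO neutral control.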
# G6PDH counter: inhibits Leuconostoc G6PDH, flagging false hits in G6PDH-based assays; Purified L. mesenteroides G6PDH, diaphorase/resazurin coupled fluorescence, 45 min; inhibition, % at 5 µM; 200,000 tested, 0.12% active; AID 1020
# WT yeast gro inh: growth inhibition of WT yeast, mitochondrial fusion screen. mitochondrial fusion phenotypic screen, WT strain. inhibition, % at 10 µM. 190,000 tested, 2.1% active. AID 1362; in the data active = inhibition above about 58%; tested in S. cerevisiae
# L major viab: reduces viability of Leishmania major promastigotes; 200,000 tested, 9% active; AID 1063; resazurin fluorescence viability; inhibition, % at 10 µM;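 also: promastigotes grown with compound for 44 hours at 28 °C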
# * marks the source's active call; other numbers are inactive results; . = not tested or not shown. Compounds with a hit are over-represented: about 11% of the library has one in this group of screens. Rule as the data show it, unless noted: active = inhibition above about 50%; inactive = the rest.
SMILES,Diaphorase act,Diaph inh CS,G6PDH counter,WT yeast gro inh,L major viab
CCOc1cc(CNC(C)(C)CO)cc(Br)c1OCc1ccc(Cl)cc1Cl,1.1,-11.5,-3.3,87.8*,99.9*
O=C(CSc1ncc(-c2ccccc2)n1C1CCCC1)N1CCc2ccccc21,0.8,21.5,3.6,-6.3,50.5*
O=C1NN=C(c2ccc(Cl)cc2)CC1c1c[nH]c2ccccc12 (stereo not drawn),0.9,9.6,5.0,65.7*,15.6
Cc1ccc(NC(=S)NC2CCN(Cc3ccccc3)CC2)c(C)c1,0.9,12.7,3.0,-7.9,91.2*
C=CCN(C(=O)CNC(=O)c1ccco1)C(C(=O)NC1CCCCC1)c1ccc(OC)cc1 (stereo not drawn),1,2.7,5.9,3.3,6.0
O=S(=O)(NCC(Nc1ccc(Cl)cc1)c1ccccc1)c1ccccc1 (stereo not drawn),0.8,22.0,-6.7,82.8*,13.3
O=C(Cn1cnc([N+](=O)[O-])n1)NCCO,1,-0.5,6.5,-14.3,-8.4
CCOC(=O)C(=Cc1ccc(-n2cncn2)cc1)C(=O)OCC,1,-0.3,1.0,-28.5,77.5*
O=C(N/N=C/c1ccc2cccc(OCc3ccccc3)c2n1)c1ccc(Br)cc1,0.7,25.5,-0.8,10.8,75.0*
COc1ccc(OC)c2[nH]c(=O)c(CCNC(=O)c3cc4ccccc4o3)cc12,0.4,58.5*,-37.2,9.0,8.3
CC(NC(=O)COC(=O)c1ccc(N(C)C)cc1)c1ccccc1 (stereo not drawn),0.9,14.6,2.2,8.2,-4.8
Cc1ccc(OCC(=O)Nc2cccc(S(=O)(=O)N3CCCCC3)c2)c([N+](=O)[O-])n1,0.9,11.8,-14.8,7.9,13.9
COC(=O)c1cc(C(=O)N2CCN(c3cccc(Cl)c3)CC2)cc([N+](=O)[O-])c1,0.7,28.1,0.0,13.9,50.2*
COC(=O)C1=C(C)NC(=O)C1(NC(=O)CN1CCCC1=O)C(F)(F)F (stereo not drawn),1,-2.6,13.0,-8.1,-4.0
COc1cccc(C2C=C(Nc3ccccc3)C(=O)N2c2ccccc2)c1 (stereo not drawn),1,1.9,2.6,12.2,66.2*
O=C(/C=C/c1cccs1)NC(=S)Nc1ccccc1,0.8,19.3,11.3,12.5,-2.8
O=C(NC(NC(=S)Nc1ccccc1)C(Cl)(Cl)Cl)c1cccc(Cl)c1 (stereo not drawn),0.8,16.4,5.3,-11.0,74.9*
COc1cccc(NC2=NC3(CCCCC3)N=C(N)N2)c1,1.1,-14.0,3.1,-3.0,-2.1
O=C(Nc1cccc([N+](=O)[O-])c1)c1ccncc1,0.9,11.5,2.0,7.4,9.2
Cc1ccccc1-c1cc(C(=O)Nc2nc3c(s2)CCCC3)c2ccccc2n1,0.8,19.8,7.7,-6.1,65.4*
Cc1ccc2[nH]c3c(N4CCN(Cc5ccccc5)CC4)ncnc3c2c1,1,2.6,1.8,24.9,56.9*
Cc1ccc(NC(=O)CSc2nnc3ccccn23)cc1S(=O)(=O)N1CCOCC1,0.9,10.6,3.5,-0.6,-1.8
C=C(C)CN1CCN(S(=O)(=O)c2ccc(C)c(N(C)S(=O)(=O)c3ccc(C)cc3)c2C)CC1,1,0.0,-6.4,24.0,98.3*
CC(Oc1ccccc1)C(=O)NC1CC(C)(C)NC(C)(C)C1 (stereo not drawn),0.9,7.6,-21.5,0.1,-4.2
COc1ccc(C(=O)OC/C(O)=C(\C#N)c2nc3ccccc3[nH]2)cc1S(=O)(=O)N1CCOCC1,0.8,18.7,0.3,-5.9,-7.8
SMILES,Diaphorase act,Diaph inh CS,G6PDH counter,WT yeast gro inh,L major viab
Cc1cccc(C)c1NC(=O)CSc1nnc(CCCCCNC(=O)OC(C)(C)C)o1,0.8,22.9,-3.3,.,-2.3
CCOc1ccc(NC(=O)CC2C(=O)N(c3ccccc3)C(=O)N2CCc2cccs2)cc1 (stereo not drawn),0.9,12.2,5.4,12.0,66.4*
CCOC(=O)c1sc(Nc2nc3cc4c(cc3s2)OCO4)cc1C,1.1,-15.0,18.9,0.4,2.3
COc1ccccc1-n1c(C)cc(C=O)c1C,0.9,11.9,-2.4,-11.2,-1.0
COc1ccc(C(=O)NCC(c2cccnc2)N2CCN(c3ccccc3)CC2)cc1OC (stereo not drawn),0.9,11.9,1.7,0.4,81.5*
CC(=O)c1c(C)[nH]c(C(=O)NCc2cccc(Cl)c2)c1C,0.9,7.0,4.1,-8.7,-1.4
